Among the data in ChEMBL document CHEMBL1153621, “Regioselective reaction: synthesis, characterization and pharmacological studies of some new Mannich bases derived from 1,2,4-triazoles” (2009) are MIC values, retold here.

Broadly, the MIC is the smallest concentration in the dilution series that meets the test's criterion for growth inhibition.

Molecules are shown by their SMILES. In brackets after ≈: the same amount, converted by molar mass.

Common to all, as to assay type: functional
One test deals with Pseudomonas aeruginosa. The test can be described thus: Antibacterial activity against Pseudomonas aeruginosa after 16 to 18 hrs by serial dilution method. In a few lines: (§1)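 MIC by serial dilution: compound dissolved in serially diluted DMF, a standard drop of prepared culture added to each dilution, incubated 16–18 h at 37 °C; MIC taken as the endpoint.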
A further test relates to Candida albicans. The test can be described thus: Antifungal activity against Candida albicans after 16 to 18 hrs by serial dilution method. In a few lines:
as §1

The next test deals with Escherichia coli. The test can be described thus: Antibacterial activity against Escherichia coli after 16 to 18 hrs by serial dilution method. In outline: as §1
The next test concerns Staphylococcus aureus. The test can be described thus: Antibacterial activity against Staphylococcus aureus after 16 to 18 hrs by serial dilution method. In a few lines: as §1
In the next test the test system is Bacillus subtilis. The test can be described thus: Antibacterial activity against Bacillus subtilis after 16 to 18 hrs by serial dilution method. In outline:
as §1

Regarding `Cc1n[nH]cc1/C=N/n1c(-c2ccccc2)nn(CN2CCN(C)CC2)c1=S`, the MIC is 12.5 µg/mL (≈ 31.5 µM) with Pseudomonas aeruginosa; 6 µg/mL (≈ 15.1 µM) in the test on Candida albicans; 6 µg/mL (≈ 15.1 µM) against Escherichia coli; 12.5 µg/mL (≈ 31.5 µM) against Staphylococcus aureus; 12.5 µg/mL (≈ 31.5 µM) in the test on Bacillus subtilis.

`Cc1ccc(-c2n[nH]cc2/C=N/n2c(-c3ccccc3)nn(CN3CCN(C)CC3)c2=S)cc1`: the MIC against Pseudomonas aeruginosa is 3 µg/mL (≈ 6.35 µM); in the test on Candida albicans, 3 µg/mL (≈ 6.35 µM); against Escherichia coli, 6 µg/mL (≈ 12.7 µM); in the test with Staphylococcus aureus, 6 µg/mL (≈ 12.7 µM); against Bacillus subtilis, 12.5 µg/mL (≈ 26.4 µM).

Consider `CCCc1nn(CN2CCN(C)CC2)c(=S)n1/N=C/c1c[nH]nc1-c1ccccc1`, for which the minimal inhibitory concentration (MIC) came out at 12.5 µg/mL (≈ 29.4 µM) in the test with Pseudomonas aeruginosa; 6 µg/mL (≈ 14.1 µM) against Candida albicans; 12.5 µg/mL (≈ 29.4 µM) with Escherichia coli; 6 µg/mL (≈ 14.1 µM) in the test with Staphylococcus aureus; 6 µg/mL (≈ 14.1 µM) in the test with Bacillus subtilis.

Turning to `Cc1n[nH]cc1/C=N/n1c(C)nn(CN2CCN(C)CC2)c1=S`, the MIC amounted to 6 µg/mL (≈ 17.9 µM) in the test on Pseudomonas aeruginosa; 6 µg/mL (≈ 17.9 µM) against Candida albicans; 6 µg/mL (≈ 17.9 µM) in the test with Escherichia coli; 12.5 µg/mL (≈ 37.4 µM) in the test with Staphylococcus aureus; 6 µg/mL (≈ 17.9 µM) in the test on Bacillus subtilis.

For the compound `Cc1nn(CN2CCN(C)CC2)c(=S)n1/N=C/c1c[nH]nc1-c1ccccc1`, the MIC was determined as 6 µg/mL (≈ 15.1 µM) in the test on Pseudomonas aeruginosa; 6 µg/mL (≈ 15.1 µM) with Candida albicans; 12.5 µg/mL (≈ 31.5 µM) against Escherichia coli; 6 µg/mL (≈ 15.1 µM) in the test with Staphylococcus aureus; 6 µg/mL (≈ 15.1 µM) against Bacillus subtilis.

For the compound `CCCc1nn(CN2CCN(C)CC2)c(=S)n1/N=C/c1c[nH]nc1-c1ccc(C)cc1`, the MIC against Pseudomonas aeruginosa was determined as 6 µg/mL (≈ 13.7 µM); with Candida albicans, 6 µg/mL (≈ 13.7 µM); against Escherichia coli it was 6 µg/mL (≈ 13.7 µM); against Staphylococcus aureus it was 6 µg/mL (≈ 13.7 µM); against Bacillus subtilis, 12.5 µg/mL (≈ 28.5 µM).

With `COc1ccc(-c2n[nH]cc2/C=N/n2c(C)nn(CN3CCN(C)CC3)c2=S)cc1`, the MIC worked out at 1.5 µg/mL (≈ 3.52 µM) with Pseudomonas aeruginosa; 6 µg/mL (≈ 14.1 µM) in the test on Candida albicans; 6 µg/mL (≈ 14.1 µM) in the test on Escherichia coli; 6 µg/mL (≈ 14.1 µM) against Staphylococcus aureus; 6 µg/mL (≈ 14.1 µM) in the test on Bacillus subtilis.

In the case of `COc1ccc(-c2n[nH]cc2/C=N/n2c(-c3ccccc3)nn(CN3CCN(C)CC3)c2=S)cc1`, the MIC was 3 µg/mL (≈ 6.14 µM) in the test on Pseudomonas aeruginosa; 6 µg/mL (≈ 12.3 µM) with Candida albicans; 6 µg/mL (≈ 12.3 µM) against Escherichia coli; 6 µg/mL (≈ 12.3 µM) in the test on Staphylococcus aureus; 6 µg/mL (≈ 12.3 µM) against Bacillus subtilis.

On to `Cc1ccc(-c2n[nH]cc2/C=N/n2c(C)nn(CN3CCN(C)CC3)c2=S)cc1`, for which the MIC was found to be 12.5 µg/mL (≈ 30.4 µM) against Pseudomonas aeruginosa; 6 µg/mL (≈ 14.6 µM) in the test with Candida albicans; 6 µg/mL (≈ 14.6 µM) against Escherichia coli; 12.5 µg/mL (≈ 30.4 µM) against Staphylococcus aureus; 6 µg/mL (≈ 14.6 µM) against Bacillus subtilis.

As for `CCCc1nn(CN2CCN(C)CC2)c(=S)n1/N=C/c1c[nH]nc1-c1ccc(Cl)cc1`, the MIC with Pseudomonas aeruginosa, against Candida albicans, with Escherichia coli, with Staphylococcus aureus and against Bacillus subtilis was 3 µg/mL (≈ 6.54 µM) in each case.

On to `CN1CCN(Cn2nc(-c3ccccc3)n(/N=C/c3c[nH]nc3-c3ccccc3)c2=S)CC1`, for which the MIC was 6 µg/mL (≈ 13.1 µM) against Pseudomonas aeruginosa; 6 µg/mL (≈ 13.1 µM) against Candida albicans; 6 µg/mL (≈ 13.1 µM) with Escherichia coli; 6 µg/mL (≈ 13.1 µM) in the test on Staphylococcus aureus; 12.5 µg/mL (≈ 27.3 µM) with Bacillus subtilis.

With `NC(=O)N/N=C/c1ccc([N+](=O)[O-])o1` [NITROFURAZONE], the MIC against Pseudomonas aeruginosa was determined as 12.5 µg/mL (≈ 63.1 µM); against Escherichia coli it was 6 µg/mL (≈ 30.3 µM); against Staphylococcus aureus it was 12.5 µg/mL (≈ 63.1 µM); with Bacillus subtilis, 12.5 µg/mL (≈ 63.1 µM).

`OC(Cn1cncn1)(Cn1cncn1)c1ccc(F)cc1F` [FLUCONAZOLE]: the MIC in the test with Candida albicans was determined as 6 µg/mL (≈ 19.6 µM).

For the compound `CCCc1nn(CN2CCN(C)CC2)c(=S)n1/N=C/c1c[nH]nc1-c1ccc(OC)cc1`, the MIC was found to be 6 µg/mL (≈ 13.2 µM) with Pseudomonas aeruginosa; 6 µg/mL (≈ 13.2 µM) in the test on Candida albicans; 12.5 µg/mL (≈ 27.5 µM) against Escherichia coli; 6 µg/mL (≈ 13.2 µM) in the test with Staphylococcus aureus; 12.5 µg/mL (≈ 27.5 µM) against Bacillus subtilis.
